# CSC inhib = blocks cancer stem cells. cancer stem cell-like cells viability, luminescence. 300,000 compounds, 1.1% hits. inhibition, % at 7.5 µM; in the data active = inhibition above about 75%; inconclusive = no clear call, values can overlap the other calls; tested in HMLE shEcad cells
# SKKanGAS inh = inhibitors of SKKanGAS S. pyogenes growth in kanamycin (SK-promoter or general growth effect). BacTiter-Glo, 6 h. inhibition, % at 7.5 µM. 300,000 compounds, 1.3% hits. AID 1662;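 active = mean replicate score, as percent of positive control median, at least 50; inconclusive = mean below 50 but one replicate at or above 50; inactive = mean and every replicate below 50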;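 note: strain carries kanamycin resistance gene driven by streptokinase promoter and grows in 40 µg/ml kanamycin; loss of luminescence reflects streptokinase promoter inhibition or plain growth inhibition; 0% = median of DMSO wells and 100% = positive control at its reference dose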
# XBP1 UPR activ = activators of adaptive arm of unfolded protein response (XBP1); CHO-XBP1 luciferase reporter, IRE1-XBP1 UPR activation, luminescence; percent of tunicamycin response, DMSO as zero; activation, % at 20 µM; 330,000 compounds, 0.33% hits;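 active = versus positive control, 20 µM dose yields 30% or more activation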;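 note: 100% = tunicamycin at 10 µg/mL and 0% = DMSO only wells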
#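 Assay system: CHO-XBP1 luciferase reporter cells; Schedule: 6 h treatment, 37 °C; Detection: glow luminescence from Steady-Glo reagent; Benchmarks: high control tunicamycin 10 µg/mL final, low control DMSO vehicle only.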
# Mdm2-MdmX inh = disrupts the human Mdm2-MdmX interaction; O15151+Q00987; inhibition, % at 8 µM; 330,000 compounds, 3% hits; SaOS-2 split-luciferase Mdm2/MdmX complementation, luminescence;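 active = inhibition of at least 50% at 8 µM in the primary screen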
# Target sequence (O15151 whole entry, looked up): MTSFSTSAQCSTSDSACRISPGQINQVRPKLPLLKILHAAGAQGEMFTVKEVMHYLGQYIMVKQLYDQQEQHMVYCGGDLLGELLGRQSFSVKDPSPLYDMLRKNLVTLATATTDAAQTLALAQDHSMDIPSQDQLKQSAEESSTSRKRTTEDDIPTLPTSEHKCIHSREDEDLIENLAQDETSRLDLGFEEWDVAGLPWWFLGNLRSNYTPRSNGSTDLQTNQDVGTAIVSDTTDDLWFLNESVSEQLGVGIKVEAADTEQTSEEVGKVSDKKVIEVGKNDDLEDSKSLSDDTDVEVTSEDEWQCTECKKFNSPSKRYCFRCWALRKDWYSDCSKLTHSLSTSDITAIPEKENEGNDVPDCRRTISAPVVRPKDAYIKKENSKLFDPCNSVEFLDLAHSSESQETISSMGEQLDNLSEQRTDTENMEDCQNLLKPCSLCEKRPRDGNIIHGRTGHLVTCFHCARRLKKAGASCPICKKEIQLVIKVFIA
# Target sequence (Q00987 whole entry, looked up): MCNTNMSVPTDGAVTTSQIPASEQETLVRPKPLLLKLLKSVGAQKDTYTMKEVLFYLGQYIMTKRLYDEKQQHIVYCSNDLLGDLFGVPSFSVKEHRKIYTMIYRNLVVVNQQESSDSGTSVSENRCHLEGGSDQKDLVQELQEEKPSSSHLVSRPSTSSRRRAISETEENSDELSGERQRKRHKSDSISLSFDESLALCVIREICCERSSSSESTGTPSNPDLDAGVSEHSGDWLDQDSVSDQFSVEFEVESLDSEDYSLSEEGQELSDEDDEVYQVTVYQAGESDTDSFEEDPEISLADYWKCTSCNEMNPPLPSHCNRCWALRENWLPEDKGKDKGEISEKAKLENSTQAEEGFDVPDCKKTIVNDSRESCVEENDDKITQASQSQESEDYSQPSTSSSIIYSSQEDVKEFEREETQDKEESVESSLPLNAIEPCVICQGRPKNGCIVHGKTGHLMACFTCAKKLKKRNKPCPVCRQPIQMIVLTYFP
# Beta cell apopt = beta cell apoptosis inhibition. INS-1E cytokine-induced death, ATP luminescence, 48 h; percent of positive-control rescue, neutral wells zero. protection from apoptosis, % (no concentration beside the values). 300,000 compounds, 0.8% hits. AID 435005;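 active = Every replicate reaches about 75%, or at least half do and their mean reaches it too, limit read from the data; inconclusive = At least half of replicates reach the limit but their mean does not; inactive = Under half of replicates reach the limit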;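 note: 0% = cytokine-treated negative control wells and 100% = positive control rescue; higher means more ATP so stronger rescue from cytokine killing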
# CHOP UPR activ = activators of apoptotic arm of unfolded protein response (CHOP); CHO-CHOP luciferase reporter, UPR activation, luminescence; percent of tunicamycin response over DMSO baseline; activation, % at 10 µM; 330,000 compounds, 0.34% hits;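 active = at 10 µM dose, activation of 40% or more, normalized to positive control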;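 note: 100% = tunicamycin at 10 µg/mL and 0% = DMSO alone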
#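 measured by = luciferase luminescence | assay system = CHO-CHOP cells, stable luciferase reporter of PERK-eIF2a-CHOP signalling | amount = 500 reporter cells seeded per well | timing = 6 h compound exposure at 37 °C after overnight seeding | controls = positive tunicamycin 10 µg/mL, negative DMSO alone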
# Mdm2 MdmX conf = human Mdm2/MdmX binding inhibition, confirmed; shares compounds with Mdm2-MdmX inh; luminescent assay; inhibition, % at 8 µM; 10,000 compounds, 55% hits; AID 489028; in the data active = inhibition above about 40%
# Full FLuc ctr = full-length luciferase inhibition in Mdm2/MdmX counter-screen; 6,200 compounds, 77% hits; SaOS-2 full-length luciferase counterscreen, luminescence; inhibition, % at 8 µM; shares compounds with Mdm2-MdmX inh;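 active = mean inhibition at 8 µM reaching about 37%, which flags the compound as non-specific, limit read from the data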;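 note: p53-null SaOS-2 cells with luciferase driven by a doxycycline-inducible promoter; compound on cells about two nights before reading with doxycycline added after day one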
# Active calls of the source: *; ? = inconclusive; · = not tested or not shown. Rows were chosen to be rich in hits. Some 4.8% of all compounds tested hit in one or more screens of this group.
SMILES,CSC inhib,SKKanGAS inh,XBP1 UPR activ,Mdm2-MdmX inh,Beta cell apopt,CHOP UPR activ,Mdm2 MdmX conf,Full FLuc ctr
O=C(COc1ccc2c(c1)OCO2)Nc1ccc2c(c1)oc1ccccc12,-5,1,-6,50*,1,-1,-19,·
CC(C)C(c1nnnn1Cc1ccccc1)N(Cc1ccco1)Cc1cccs1 (stereo unspecified),45,18,-1,29,4,-1,·,·
CCN(CC)S(=O)(=O)c1cccc2cccnc12,-7,13,0,-11,-8,-2,·,·
Cc1ccccc1OCC(O)Cn1c(=N)n(Cc2ccccc2)c2ccccc21 (stereo unspecified),?,-5,17,97*,64,1,96*,29
CCc1cc2cccc(C)c2nc1SCC(=O)Nc1cc(C)on1,30,0,-2,20,2,3,·,·
O=C(NCC1CC1)c1cc([N+](=O)[O-])cc([N+](=O)[O-])c1,-14,6,-5,27,-13,0,·,·
O=C(CC(=O)Nc1ccccn1)Nc1ccccn1,-12,-13,2,-21,-2,0,·,·
CCNc1nc(NC(C)CC)nc(Oc2ccc(OCC)nn2)n1 (stereo unspecified),7,4,2,54*,3,-2,4,·
Cc1ccccc1OCCC(=O)Nc1ccccc1C(=O)NC1CC1,-10,-9,-2,9,-1,1,·,·
O=[N+]([O-])CC(c1ccc(F)cc1)c1c[nH]c2ccccc12 (stereo unspecified),58,3,0,63*,-5,-1,66*,42*
O=C(O)Cn1c(O)c(C2=c3ccccc3=NC2=O)sc1=O,-6,0,-8,31,-8,-1,·,·
CCOC(=O)/C=c1\s/c(=C\c2ccc3cc(OC)ccc3c2)c(=O)n1CC(=O)NCc1ccc2c(c1)OCO2,9,3,-5,79*,-1,-1,14,·
O=C(c1cc(-c2cccc(O)c2)on1)N1CCN(C(c2ccccc2)c2ccccc2)CC1,144*,30,2,50,81*,9,13,·
COc1ccc(NC(=O)c2c(NC(=O)CNCc3ccco3)sc3c2CCC3)cc1,-2,8,-2,7,15,-2,·,·
CCN(CC)S(=O)(=O)c1ccc(OC)c(NC(=O)c2cc3c(=O)n4ccccc4nc3s2)c1,-4,-13,-2,55*,6,-1,7,·
N=C1C(c2nc3ccccc3s2)=C(O)CN1NC(=O)c1c[nH]c2ccccc12,2,2,-3,4,-8,0,·,·
CCCCNC(=S)NCC(c1ccccc1)c1c[nH]c2ccccc12 (stereo unspecified),7,20,-7,25,-2,-1,·,·
Cc1ccc(-c2cc(-c3ccc(C)cc3O)[nH]n2)cc1,-2,35,2,-106,-45,5,·,·
N=c1n(CCN2CCCC2)c2ccccc2n1CC(O)c1ccc(Cl)c(Cl)c1 (stereo unspecified),32,-4,4,96*,4,3,99*,104*
COc1ccc(CCNC(=O)C(=O)NCC2CCCN2S(=O)(=O)c2ccccc2)cc1 (stereo unspecified),·,1,1,24,5,3,·,·
CCN(CCNC(=O)C1CCN(Cc2nc(-c3ccc(Cl)cc3)oc2C)CC1)c1ccccc1,40,3,19,51*,·,2,54*,48*
O=C(C1=NN(c2ccccc2)C(=O)CC1)N1CCc2ccccc2C1,-6,-3,-2,5,-3,0,·,·
Cc1ccccc1-c1cc(C(=O)Nc2sc(C(=O)OC(C)C)c(C)c2C#N)c2ccccc2n1,111*,59*,1,72*,52,4,95*,24
Cc1ccc(-c2nn(-c3ccccc3)cc2/C=N/n2c(-c3ccncc3)n[nH]c2=S)cc1,25,20,3,1,0,6,·,·
O=C(CN1C(=O)S/C(=C/c2cccnc2)C1=O)N1CCOCC1,0,1,1,-10,-3,2,·,·
SMILES,CSC inhib,SKKanGAS inh,XBP1 UPR activ,Mdm2-MdmX inh,Beta cell apopt,CHOP UPR activ,Mdm2 MdmX conf,Full FLuc ctr
COc1cc(Nc2nc3ccccc3nc2NS(=O)(=O)c2ccc([N+](=O)[O-])cc2)cc(OC)c1OC,11,24,0,68*,20,5,36,55*
O=C(Nc1ccccc1N1CCOCC1)c1cc(-c2ccco2)nc2ccccc12,28,10,6,70*,-1,-1,53*,68*
CCCCCCCN(C(=O)CCl)c1cccc(C)c1,-4,4,-1,99*,11,4,97*,23
Cc1[nH]c(C)c(S(=O)(=O)NCc2ccc(Cl)cc2)c1C(=O)N1CCCC1,-1,-1,-3,-4,-3,2,·,·
O=C(c1cccc(Cl)c1)c1nn(-c2ccccc2)c(=O)cc1C(F)(F)F,57,-8,4,77*,107*,2,32,·
COc1ccccc1/C=C1\SC(=S)N(CC(=O)Nc2nnc(C)s2)C1=O,96*,14,-3,94*,98*,-1,-6,·
Oc1c(CNc2ccccc2)cc(COCc2ccccc2)c2cccnc12,·,·,4,70*,·,-1,45*,79*
O=C1CC(c2ccccc2Br)c2cc3c(cc2N1)CCC3 (stereo unspecified),67,-1,-1,58*,4,-1,62*,56*
CNc1nc(-c2ccc(OC)cc2)c(-c2ccc(OC)cc2)s1,25,20,1,8,10,-1,·,·
CCOc1ccc(NCc2cc3c(C(C)(C)C)nn(-c4ccccc4)c3[nH]c2=O)cc1,21,-7,10,96*,-16,4,23,91*
CC1=CC(=O)C=C(C)C1=NOc1ccccc1[N+](=O)[O-],-16,3,28,72*,0,6,14,·
